Tests used:
[1] = The absolute striatal uptake of the carbon-11 labeled compound at 60 min was determined in baboon; type: ADME; settings: papio hamadryas, 1 h
Procedure, shortened: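 PET in one young adult female baboon (Papio anubis, 12.6 kg). Anaesthesia was ketamine (10 mg/kg), then isoflurane/nitrous oxide maintenance. The same animal was used for three experiments, at least two weeks apart.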

[2] = Peak plasma radioactivity for the carbon-11 labeled compound was determined at 0.5 min after injection in baboon; (Range = 0.08-0.11); type: ADME, cell-free; settings: papio hamadryas
[3] = Peak plasma radioactivity for the carbon-11 labeled compound was determined at 1.5 min after injection in baboon; (Range = 0.08-0.11); type: ADME, cell-free; settings: papio hamadryas, 0.025 h
[4] = The amount of unchanged tracer in baboon plasma was determined 1 min after injection of the carbon-11 labeled compound; type: ADME, cell-free; settings: papio hamadryas, read-out: Unchanged tracer
Procedure, shortened: (§1)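 Arterial plasma was sampled at 1, 10, 30 and 60 min after tracer injection in the baboon. Unchanged [N-11C-methyl]-4-fluorodeprenyl was measured by HPLC on a C18 Spherisorb 5 ODS column (250 × 4.6 mm). Mobile phase was methanol–0.05 N ammonium formate (70–30%) at 1 mL/min, with UV at 254 nm. Results are given as percent unchanged tracer.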

[5] = The amount of unchanged tracer in baboon plasma was determined 30 min after injection of the carbon-11 labeled compound; type: ADME, cell-free; settings: papio hamadryas, read-out: Unchanged tracer; procedure, shortened: as §1
[6] = The amount of unchanged tracer in baboon plasma was determined 60 min after injection of the carbon-11 labeled compound; type: ADME, cell-free; settings: papio hamadryas, read-out: Unchanged tracer; procedure, shortened: as §1
[7] = The amount of unchanged tracer in baboon plasma was determined 10 min after injection of the carbon-11 labeled compound; type: ADME, cell-free; settings: papio hamadryas, read-out: Unchanged tracer; procedure, shortened: as §1
Monoamine oxidase = target: T1, Monoamine oxidase (Homo sapiens, UniProt P21397+P27338); assay: In vitro inhibitory activity against Monoamine oxidase in baboon brain was determined; type: tissue-based, Papio hamadryas; settings: target entry is the homologue from another species
T1 sequence (P21397 whole entry): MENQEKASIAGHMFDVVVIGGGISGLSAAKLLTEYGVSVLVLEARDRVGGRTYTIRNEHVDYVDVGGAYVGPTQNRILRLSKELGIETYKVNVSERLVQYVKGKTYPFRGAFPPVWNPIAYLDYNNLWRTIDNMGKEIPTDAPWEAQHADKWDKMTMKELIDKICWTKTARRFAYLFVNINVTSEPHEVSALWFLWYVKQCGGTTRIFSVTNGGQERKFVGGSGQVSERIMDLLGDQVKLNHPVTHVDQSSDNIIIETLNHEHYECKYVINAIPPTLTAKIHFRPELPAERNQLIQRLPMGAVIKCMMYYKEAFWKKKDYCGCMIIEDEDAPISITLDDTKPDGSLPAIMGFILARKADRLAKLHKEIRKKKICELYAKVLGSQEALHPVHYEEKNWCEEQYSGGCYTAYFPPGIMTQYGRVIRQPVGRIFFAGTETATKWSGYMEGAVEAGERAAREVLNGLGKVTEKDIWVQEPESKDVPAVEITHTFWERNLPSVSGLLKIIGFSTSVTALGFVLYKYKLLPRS
T1 sequence (P27338 whole entry): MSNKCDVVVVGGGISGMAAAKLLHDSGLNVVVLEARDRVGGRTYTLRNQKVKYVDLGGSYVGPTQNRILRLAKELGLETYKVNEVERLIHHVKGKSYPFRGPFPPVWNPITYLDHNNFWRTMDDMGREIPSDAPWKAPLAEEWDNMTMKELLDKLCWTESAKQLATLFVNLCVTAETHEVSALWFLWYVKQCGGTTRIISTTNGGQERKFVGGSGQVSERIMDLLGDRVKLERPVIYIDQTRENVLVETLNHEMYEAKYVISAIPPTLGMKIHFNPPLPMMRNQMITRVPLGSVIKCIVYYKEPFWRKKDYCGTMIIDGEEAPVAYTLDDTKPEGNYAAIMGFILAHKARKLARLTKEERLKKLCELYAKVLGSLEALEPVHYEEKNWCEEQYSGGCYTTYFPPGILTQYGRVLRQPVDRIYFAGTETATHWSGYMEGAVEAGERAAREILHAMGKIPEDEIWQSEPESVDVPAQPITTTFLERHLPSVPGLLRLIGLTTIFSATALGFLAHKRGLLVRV

In the case of `C#CCN([11CH3])[C@H](C)Cc1ccc(F)cc1`, the “% injected dose/cm3” value [1] is reported as 0.053%, the “Peak radioactivity in blood” value [2] is reported as 0.11 % injected dose cm**-3 and the “Peak radioactivity in blood” value [3] is reported as 0.01 % injected dose cm**-3. For the same compound, the remaining at 1 min [4] was 96%, the remaining at 0.5 h [5] was 20% and the remaining at 1 h [6] was 14%. It also gave a remaining at 10 min [7] of 50%.

`C#CCN(C)[C@H](C)Cc1ccc(F)cc1` gave an IC50 (Monoamine oxidase) of 41.7 nM.

With `C#CCN(C)[C@@H](C)Cc1ccc(F)cc1` the “% injected dose/cm3” value [1] was 0.021%, the “Peak radioactivity in blood” value [2] was 0.11 % injected dose cm**-3 and the “Peak radioactivity in blood” value [3] was 0.01 % injected dose cm**-3. The remaining at 1 min [4] was 98%, the remaining at 0.5 h [5] was 30% and the remaining at 1 h [6] was 22%. The remaining at 10 min [7] was 61%.

With `C#CCN(C)C(C)Cc1ccc(F)cc1` (stereo not drawn) the Uptake [1] was 0.041 % injected dose cm**-3, the “Peak radioactivity in blood” value [2] was 0.11 % injected dose cm**-3 and the “Peak radioactivity in blood” value [3] was 0.01 % injected dose cm**-3. It also gave a remaining at 1 min [4] of 96%, a remaining at 0.5 h [5] of 16% and a remaining at 1 h [6] of 15%. For the same compound, the remaining at 10 min [7] was 43%.

In the case of `C#CCN(C)[C@H](C)Cc1ccccc1` [SELEGILINE], the Uptake [1] is reported as 0.057%.

— ChEMBL document CHEMBL1124851, “Synthesis of (R)-(-)- and (S)-(+)-4-fluorodeprenyl and (R)-(-)- and (S)-(+)-[N-11C-methyl]-4-fluorodeprenyl and positron emission tomography studies in baboon brain” (J Med Chem, 1990)
